Measured values as given in ChEMBL document CHEMBL1144923, “Restricted conformation analogues of an anthelmintic cyclodepsipeptide” (2003).

Experiments:
Type in all cases: functional
Meriones unguiculatus [1] = assay: Percent reduction of Haemonchus contortus in immunosuppressed jird (Meriones unguiculatus) when CDP administered 0.11 mg/jird orally
Procedure, shortened: (§1)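 Jirds were immunosuppressed via medicated food; 5 days later each got ~1000 exsheathed infective H. contortus larvae (pre-incubated 1 h in Earle's balanced salt solution) per os. The strain was maintained in sheep. Jirds were randomized by cage (3/group) on day 10 post-inoculation. Compound was suspended in 17% DMSO/83% carboxymethylcellulose and given orally in 0.2 mL, with vehicle-only controls. Worms were recovered after 5 h incubation at 37 °C, fixed in formaldehyde and counted under a dissecting microscope. Percent clearance = (mean control − mean treated)/mean control × 100.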

Meriones unguiculatus [2] = assay: Percent reduction of Haemonchus contortus in immunosuppressed jird (Meriones unguiculatus) when CDP administered 0.33 mg/jird orally; procedure, shortened: as §1
Meriones unguiculatus [3] = assay: Percent reduction of Haemonchus contortus in immunosuppressed jird (Meriones unguiculatus) when CDP administered 1 mg/jird orally; procedure, shortened: as §1
Meriones unguiculatus [4] = assay: Percent reduction of Haemonchus contortus in immunosuppressed jird (Meriones unguiculatus) when CDP administered 3 mg/jird orally; procedure, shortened: as §1
Meriones unguiculatus [5] = assay: Percent reduction of Haemonchus contortus in immunosuppressed jird (Meriones unguiculatus) when CDP administered 2.75 mg/jird orally; procedure, shortened: as §1
Meriones unguiculatus [6] = assay: Percent reduction of Haemonchus contortus in immunosuppressed jird (Meriones unguiculatus) when CDP administered 5.75 mg/jird orally; procedure, shortened: as §1

| Structure (SMILES) | Reduction (Meriones unguiculatus [1]) [%] | Reduction (Meriones unguiculatus [2]) [%] | Reduction (Meriones unguiculatus [3]) [%] | Reduction (Meriones unguiculatus [4]) [%] | Reduction (Meriones unguiculatus [5]) [%] | Reduction (Meriones unguiculatus [6]) [%] |
| --- | --- | --- | --- | --- | --- | --- |
| CC(C)C[C@H]1C(=O)O[C@H](Cc2ccccc2)C(=O)N(C)[C@@H](CC(C)C)C(=O)O[C@H](C)C(=O)N(C)[C@@H](CC(C)C)C(=O)O[C@H](Cc2ccccc2)C(=O)N(C)[C@@H](CC(C)C)C(=O)O[C@H](C)C(=O)N1C | 100 | – | – | – | – | – |
| CC(C)C[C@H]1C(=O)O[C@H](Cc2ccccc2)C(=O)N(C)[C@@H](CC(C)C)C(=O)OC2CCCN(C2=O)[C@@H](CC(C)C)C(=O)O[C@H](Cc2ccccc2)C(=O)N(C)[C@@H](CC(C)C)C(=O)O[C@H](C)C(=O)N1C (stereo partly specified) | 36 | 75 | 89 | 99 | – | – |
| CC(C)C[C@H]1C(=O)O[C@H](Cc2ccccc2)C(=O)N(C)[C@@H](CC(C)C)C(=O)O[C@@H]2CCN(C2=O)[C@@H](CC(C)C)C(=O)O[C@H](Cc2ccccc2)C(=O)N(C)[C@@H](CC(C)C)C(=O)O[C@H](C)C(=O)N1C | – | – | – | – | 69 | 89 |
| CC(C)C[C@H]1C(=O)O[C@H](Cc2ccccc2)C(=O)N(C)[C@@H](CC(C)C)C(=O)OC2CCCCN(C2=O)[C@@H](CC(C)C)C(=O)O[C@H](Cc2ccccc2)C(=O)N(C)[C@@H](CC(C)C)C(=O)O[C@H](C)C(=O)N1C (stereo partly specified) | 91 | 99 | 100 | 100 | – | – |
